Laboratory results from ChEMBL document CHEMBL1833916, “Synthesis and biological evaluation of 4-piperidinecarboxylate and 4-piperidinecyanide derivatives for T-type calcium channel blockers” (Bioorg Med Chem Lett, 2011).
Activity calls are given as the source filed them. The rule behind the calls is not given here.

Experiments:
[1] = target: Voltage-gated inwardly rectifying potassium channel KCNH2 (Homo sapiens, UniProt Q12809); assay: Inhibition of human ERG by patch clamp assay
[2] = Metabolic stability in human hepatic microsomes at 1 uM after 60 mins by LC-MS/MS analysis; format: ADME, Liver; settings: 1 h
How it was run: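 Human liver microsomes (0.5 mg/ml) with compound (1 μM) in 0.1 M potassium phosphate, pH 7.4, at 37 °C; started with β-NADPH (1.2 mM). Sampled at 0, 5, 15, 30 and 60 min, quenched with acetonitrile containing internal standard, analysed by LC–MS/MS. Reported as % parent remaining; mean of duplicate experiments.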

[3] = target: T1, Voltage-dependent T-type calcium channel subunit alpha-1G (Homo sapiens, UniProt O43497); assay: Inhibition of T-type calcium channel alpha1G expressed in human HEK293 cells assessed as KCl-induced depolarization at 10 uM after 60 mins by FDSS6000 assay; format: cell-based
T1 sequence (O43497 whole entry): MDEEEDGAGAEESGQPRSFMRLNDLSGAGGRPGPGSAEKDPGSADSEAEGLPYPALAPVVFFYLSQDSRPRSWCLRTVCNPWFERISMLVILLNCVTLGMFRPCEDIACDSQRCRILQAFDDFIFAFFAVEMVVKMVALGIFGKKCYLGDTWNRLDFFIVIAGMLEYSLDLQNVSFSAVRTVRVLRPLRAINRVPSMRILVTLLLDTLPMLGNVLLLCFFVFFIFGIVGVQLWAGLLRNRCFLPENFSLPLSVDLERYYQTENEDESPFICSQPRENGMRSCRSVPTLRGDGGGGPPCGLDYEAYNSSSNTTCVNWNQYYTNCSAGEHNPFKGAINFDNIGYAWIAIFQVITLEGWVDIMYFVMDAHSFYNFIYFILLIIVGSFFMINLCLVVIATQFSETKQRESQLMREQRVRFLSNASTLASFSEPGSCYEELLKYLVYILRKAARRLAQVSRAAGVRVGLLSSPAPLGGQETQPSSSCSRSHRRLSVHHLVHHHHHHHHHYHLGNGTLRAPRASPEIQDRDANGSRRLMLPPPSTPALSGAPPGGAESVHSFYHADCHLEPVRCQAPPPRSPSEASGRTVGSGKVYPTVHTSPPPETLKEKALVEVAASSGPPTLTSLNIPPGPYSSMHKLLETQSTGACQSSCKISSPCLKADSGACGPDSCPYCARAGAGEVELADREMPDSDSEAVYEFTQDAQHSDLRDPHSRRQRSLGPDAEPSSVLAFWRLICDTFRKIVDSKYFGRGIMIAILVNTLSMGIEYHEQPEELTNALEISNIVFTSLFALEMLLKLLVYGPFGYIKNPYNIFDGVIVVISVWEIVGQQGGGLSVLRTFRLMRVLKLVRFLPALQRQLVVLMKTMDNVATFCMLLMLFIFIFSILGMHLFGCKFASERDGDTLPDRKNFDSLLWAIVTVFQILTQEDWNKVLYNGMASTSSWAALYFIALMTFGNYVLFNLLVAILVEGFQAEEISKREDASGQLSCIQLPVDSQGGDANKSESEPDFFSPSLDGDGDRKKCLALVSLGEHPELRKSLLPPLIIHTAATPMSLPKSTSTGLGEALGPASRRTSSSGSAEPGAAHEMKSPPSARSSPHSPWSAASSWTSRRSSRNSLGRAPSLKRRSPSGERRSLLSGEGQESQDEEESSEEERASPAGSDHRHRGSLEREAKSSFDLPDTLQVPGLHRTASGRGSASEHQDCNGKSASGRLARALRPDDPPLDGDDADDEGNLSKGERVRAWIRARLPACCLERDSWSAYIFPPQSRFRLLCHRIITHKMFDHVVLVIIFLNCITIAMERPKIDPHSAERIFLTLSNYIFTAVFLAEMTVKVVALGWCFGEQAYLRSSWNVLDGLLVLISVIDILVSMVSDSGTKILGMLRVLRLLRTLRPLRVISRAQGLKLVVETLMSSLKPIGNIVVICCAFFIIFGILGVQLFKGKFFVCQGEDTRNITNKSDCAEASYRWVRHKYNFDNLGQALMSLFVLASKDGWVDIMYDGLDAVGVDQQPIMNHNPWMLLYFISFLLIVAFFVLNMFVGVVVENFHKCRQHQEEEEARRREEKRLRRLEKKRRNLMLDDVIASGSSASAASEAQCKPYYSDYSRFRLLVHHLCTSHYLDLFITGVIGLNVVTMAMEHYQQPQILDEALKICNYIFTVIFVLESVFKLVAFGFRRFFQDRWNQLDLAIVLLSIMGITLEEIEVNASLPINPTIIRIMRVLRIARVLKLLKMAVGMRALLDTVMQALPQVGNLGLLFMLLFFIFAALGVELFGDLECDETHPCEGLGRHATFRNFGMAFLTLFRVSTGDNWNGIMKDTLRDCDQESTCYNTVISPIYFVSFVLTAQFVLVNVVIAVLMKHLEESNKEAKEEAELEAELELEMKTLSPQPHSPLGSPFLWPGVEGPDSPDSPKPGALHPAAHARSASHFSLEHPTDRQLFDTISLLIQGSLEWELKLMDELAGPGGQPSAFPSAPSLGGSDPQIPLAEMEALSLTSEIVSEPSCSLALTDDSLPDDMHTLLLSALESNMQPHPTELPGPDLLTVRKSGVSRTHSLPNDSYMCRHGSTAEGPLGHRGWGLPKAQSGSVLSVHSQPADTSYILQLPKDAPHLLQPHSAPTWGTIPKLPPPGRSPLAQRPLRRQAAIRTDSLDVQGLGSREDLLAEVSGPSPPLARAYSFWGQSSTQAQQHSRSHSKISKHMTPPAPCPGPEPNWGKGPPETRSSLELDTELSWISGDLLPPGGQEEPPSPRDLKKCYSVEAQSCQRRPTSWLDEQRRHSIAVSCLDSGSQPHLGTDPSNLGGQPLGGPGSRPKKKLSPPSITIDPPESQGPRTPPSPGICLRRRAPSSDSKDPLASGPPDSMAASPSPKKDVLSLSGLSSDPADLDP

[4] = target: T1, Voltage-dependent T-type calcium channel subunit alpha-1G; assay: Inhibition of T-type calcium channel alpha1G expressed in human HEK293 cells assessed as KCl-induced depolarization after 60 mins by FDSS6000 assay; format: cell-based
[5] = system: Rattus norvegicus; assay: Antiallodynic activity in rat spinal nerve ligation model of neuropathic pain assessed as inhibition of cold allodynia at 100 mg/kg, po after 5 hrs; format: functional, organism-based; design: dose 100 mg/kg
How it was run: (§1)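 Rats with induced neuropathic pain, dosed orally at 100 mg/kg (n = 5 per group), with gabapentin 100 mg/kg po as reference. Mechanical and cold allodynia were followed over days after nerve injury and hours after dosing. Significance was tested by unpaired t-test (P < 0.05).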

[6] = system: Rattus norvegicus; assay: Antiallodynic activity in rat spinal nerve ligation model of neuropathic pain assessed as suppression of mechanical allodynia at 100 mg/kg, po after 5 hrs; format: functional, organism-based; design: dose 100 mg/kg; how it was run: as §1

Voltage-gated inwardly rectifying potassium channel KCNH2, sequence (Q12809 whole entry): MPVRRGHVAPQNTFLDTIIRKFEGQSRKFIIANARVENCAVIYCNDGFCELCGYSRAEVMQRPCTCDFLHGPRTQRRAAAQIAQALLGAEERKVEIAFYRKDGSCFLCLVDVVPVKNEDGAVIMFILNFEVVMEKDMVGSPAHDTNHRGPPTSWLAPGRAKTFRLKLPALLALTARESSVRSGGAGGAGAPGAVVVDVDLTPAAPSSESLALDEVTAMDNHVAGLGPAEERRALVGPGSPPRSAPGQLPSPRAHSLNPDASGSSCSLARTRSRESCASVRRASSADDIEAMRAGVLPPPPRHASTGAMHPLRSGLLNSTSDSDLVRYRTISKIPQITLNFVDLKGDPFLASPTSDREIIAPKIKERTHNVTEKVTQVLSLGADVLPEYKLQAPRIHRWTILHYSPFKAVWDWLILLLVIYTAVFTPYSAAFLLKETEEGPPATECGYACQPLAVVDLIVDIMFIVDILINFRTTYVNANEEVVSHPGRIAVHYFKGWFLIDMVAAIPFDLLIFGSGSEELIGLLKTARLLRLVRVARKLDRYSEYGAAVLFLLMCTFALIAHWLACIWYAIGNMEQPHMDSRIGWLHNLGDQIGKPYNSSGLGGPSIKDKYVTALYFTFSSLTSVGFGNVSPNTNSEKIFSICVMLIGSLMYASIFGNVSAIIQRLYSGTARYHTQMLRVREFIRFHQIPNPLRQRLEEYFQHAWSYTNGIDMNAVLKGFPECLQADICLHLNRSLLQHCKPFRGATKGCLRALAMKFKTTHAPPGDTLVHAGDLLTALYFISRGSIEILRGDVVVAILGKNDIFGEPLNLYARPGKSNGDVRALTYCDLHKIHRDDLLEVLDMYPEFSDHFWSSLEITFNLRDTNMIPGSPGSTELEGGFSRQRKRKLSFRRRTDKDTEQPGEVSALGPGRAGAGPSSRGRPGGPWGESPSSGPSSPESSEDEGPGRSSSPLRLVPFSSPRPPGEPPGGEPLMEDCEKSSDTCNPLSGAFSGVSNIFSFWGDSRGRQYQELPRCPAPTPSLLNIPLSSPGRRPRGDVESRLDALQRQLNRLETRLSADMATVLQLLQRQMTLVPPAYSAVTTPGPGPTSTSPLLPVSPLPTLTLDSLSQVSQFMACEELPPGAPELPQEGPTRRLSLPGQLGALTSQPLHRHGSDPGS

Row | SMILES | IC50 [1] [nM] | inhibition [3] [%] | also measured
1 | COC(=O)C1(CNC(=O)c2cc(OC)cc(OC)c2)CCN(Cc2ccccc2C(F)(F)F)CC1 | 4980 | 63.6 | Stability [2]: Unstable
2 | COC(=O)C1(CNC(=O)c2cc(Cl)cc(Cl)c2)CCN(Cc2ccccc2OC)CC1 | 160 | 68.5 | –
3 | COC(=O)C1(CNC(=O)c2cc(OC)cc(OC)c2)CCN(Cc2cccc(OC)c2)CC1 | 310 | 56.2 | –
4 | CC(C)Cc1cc(C(=O)NCC2(C#N)CCN(Cc3ccccc3C(F)(F)F)CC2)nn1-c1ccccc1 | 4760 | 45.4 | –
5 | N#CC1(CNC(=O)c2cc(Cl)cc(Cl)c2)CCN(CCc2ccccc2)CC1 | 360 | 71.8 | –
6 | N#CC1(CNC(=O)c2cc(Cl)cc(Cl)c2)CCN(Cc2cccc(C(F)(F)F)c2)CC1 | – | 8.76 | –
7 | COC(=O)C1(CNC(=O)c2cc(OC)cc(OC)c2)CCN(CCc2ccccc2)CC1 | – | 65 | –
8 | N#CC1(CNC(=O)c2cc(Cl)cc(Cl)c2)CCN(Cc2ccc(C(F)(F)F)cc2)CC1 | – | 8.7 | –
9 | COc1cc(OC)cc(C(=O)NCC2(C#N)CCN(Cc3ccc(C(F)(F)F)cc3)CC2)c1 | – | 13.9 | –
10 | N#CC1(CNC(=O)c2cc(Cl)cc(Cl)c2)CCN(Cc2ccccc2C(F)(F)F)CC1 | – | 9.99 | –
11 | COc1ccccc1CN1CCC(C#N)(CNC(=O)c2cc(CC(C)C)n(-c3ccccc3)n2)CC1 | – | 50.9 | –
12 | COC(=O)C1(CNC(=O)c2cc(Cl)cc(Cl)c2)CCN(Cc2ccccc2C(F)(F)F)CC1 | – | 44.1 | –
13 | CC(C)Cc1cc(C(=O)NCC2(C#N)CCN(Cc3cccc(C(F)(F)F)c3)CC2)nn1-c1ccccc1 | – | 15.8 | –
14 | COc1cccc(CN2CCC(C#N)(CNC(=O)c3cc(OC)cc(OC)c3)CC2)c1 | – | 60.4 | –
15 | COC(=O)C1(CNC(=O)c2cc(Cl)cc(Cl)c2)CCN(CCc2ccccc2)CC1 | – | 77.2 | –
16 | COC(=O)C1(CNC(=O)c2cc(Cl)cc(Cl)c2)CCN(Cc2ccc(OC)cc2)CC1 | – | 74.5 | –
17 | COc1cc(OC)cc(C(=O)NCC2(C#N)CCN(CCc3ccccc3)CC2)c1 | 1570 | 61.9 | Stability [2]: Unstable
18 | COC(=O)C1(CNC(=O)c2cc(Cl)cc(Cl)c2)CCN(Cc2cccc(OC)c2)CC1 | 360 | 73 | –
19 | COc1cc(OC)cc(C(=O)NCC2(C#N)CCN(Cc3ccccc3C(F)(F)F)CC2)c1 | 4760 | 45.4 | –
20 | COC(=O)C1(CNC(=O)c2cc(Cl)cc(Cl)c2)CCN(Cc2ccc(C(F)(F)F)cc2)CC1 | 290 | 43.3 | –
21 | COc1cc(OC)cc(C(=O)NCC2(C(=O)O)CCN(Cc3ccc(C(F)(F)F)cc3)CC2)c1.Cl | – | – | IC50 [4]: 7310 nM; inhibition [5]: Active; Stability [2]: Stable; Activity [6]: Active

Row | SMILES | IC50 [1] [nM] | inhibition [3] [%] | also measured
22 | COc1cc(OC)cc(C(=O)NCC2(C#N)CCN(Cc3cccc(C(F)(F)F)c3)CC2)c1 | – | 15.8 | –
23 | COC(=O)C1(CNC(=O)c2cc(OC)cc(OC)c2)CCN(Cc2cccc(C(F)(F)F)c2)CC1 | 2800 | 72 | Stability [2]: Unstable
24 | CC(C)Cc1cc(C(=O)NCC2(C#N)CCN(Cc3ccc(C(F)(F)F)cc3)CC2)nn1-c1ccccc1 | – | 13.9 | –
25 | COC(=O)C1(CNC(=O)c2cc(OC)cc(OC)c2)CCN(Cc2ccccc2OC)CC1 | 1900 | 46.8 | –
26 | COC(=O)C1(CNC(=O)c2cc(OC)cc(OC)c2)CCN(Cc2ccc(OC)cc2)CC1 | 480 | 59 | –
27 | CC(C)Cc1cc(C(=O)NCC2(C#N)CCN(CCc3ccccc3)CC2)nn1-c1ccccc1 | – | 61.9 | –
28 | COc1cccc(CN2CCC(C#N)(CNC(=O)c3cc(Cl)cc(Cl)c3)CC2)c1 | – | 8.33 | –
29 | COc1ccc(CN2CCC(C#N)(CNC(=O)c3cc(Cl)cc(Cl)c3)CC2)cc1 | – | 16.1 | –
30 | COC(=O)C1(CNC(=O)c2cc(Cl)cc(Cl)c2)CCN(Cc2cccc(C(F)(F)F)c2)CC1 | – | 72 | –
31 | COC(=O)C1(CNC(=O)c2cc(OC)cc(OC)c2)CCN(CC2=Cc3ccccc3OC2(C)C)CC1 | – | 58 | –
32 | COc1ccc(CN2CCC(C#N)(CNC(=O)c3cc(OC)cc(OC)c3)CC2)cc1 | – | 53 | –
33 | COc1cc(OC)cc(C(=O)NCC2(C#N)CCN(CC3=Cc4ccccc4OC3(C)C)CC2)c1 | 4730 | 44.3 | –
34 | CC(C)Cc1cc(C(=O)NCC2(C#N)CCN(CC3=Cc4ccccc4OC3(C)C)CC2)nn1-c1ccccc1 | 4730 | 44.3 | –
35 | COc1cc(OC)cc(C(=O)NCC2(C#N)CCN(Cc3ccccc3OC)CC2)c1 | 920 | 50.9 | –
36 | COc1cccc(CN2CCC(C#N)(CNC(=O)c3cc(CC(C)C)n(-c4ccccc4)n3)CC2)c1 | 1500 | 60.4 | –
37 | COc1ccc(CN2CCC(C#N)(CNC(=O)c3cc(CC(C)C)n(-c4ccccc4)n3)CC2)cc1 | – | 53 | –
38 | COc1ccccc1CN1CCC(C#N)(CNC(=O)c2cc(Cl)cc(Cl)c2)CC1 | – | 19.3 | –
39 | COC(=O)C1(CNC(=O)c2cc(OC)cc(OC)c2)CCN(Cc2ccc(C(F)(F)F)cc2)CC1 | – | 64.3 | IC50 [4]: 4180 nM; Stability [2]: Unstable
40 | NCC1(CC(=O)O)CCCCC1 | – | – | inhibition [5]: Active; Activity [6]: Active
41 | CC1(C)Oc2ccccc2C=C1CN1CCC(C#N)(CNC(=O)c2cc(Cl)cc(Cl)c2)CC1 | – | 13.6 | –
42 | COC(=O)C1(CNC(=O)c2cc(Cl)cc(Cl)c2)CCN(CC2=Cc3ccccc3OC2(C)C)CC1 | 13800 | 33.9 | –
